The values below come from ChEMBL document CHEMBL4613315, “Design of First-in-Class Dual EZH2/HDAC Inhibitor: Biochemical Activity and Biological Evaluation in Cancer Cells” (ACS Med Chem Lett, 2020).

The term inhibition denotes the share of the control response that was lost under treatment. For orientation: IC50 means the concentration that inhibits the measured activity by half.

Molecules are shown by their SMILES. Calls of active or inactive are those of the source. No cut-off for these calls is given here.

Assay [1] concerns U-937. As to the kind of experiment: Cytotoxicity against human U937 cells assessed as reduction in cell viability at 25 uM incubated for 72 hrs by CellTiter-Glo Luminescent cell viability assay relative to control. The class given is functional. Conditions: U-937, 72 h. In outline: (§1)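 Viability after 72 h of single-agent or combined treatment with the HDAC inhibitor (0.05–0.25 μM) and the EZH2 inhibitor. EZH2 inhibitor range: U937 5–25 μM; RH4 10–50 μM. Synergy was assessed by combination index and isobologram analysis.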
(In general: In ATP-based viability assays light output follows the ATP content of the culture.)

Assay [2] can be described thus: Cytotoxicity against human RH4 cells assessed as combinational index measured at fraction affected value of 0.63 in presence of vorinostat at 50 uM incubated for 72 hrs by CellTiter-Glo Luminescent cell viability assay. It counts as functional. In outline:
as §1

For assay [3], the system named is U-937. As to the kind of experiment: Cytotoxicity against human U937 cells assessed as combinational index measured at fraction affected value of […] in presence of vorinostat at 25 uM incubated for 72 hrs by CellTiter-Glo Luminescent cell viability assay. It counts as functional.
Assay [4] addresses Histone-lysine N-methyltransferase EZH2 (Homo sapiens, UniProt Q15910). Briefly: Inhibition of EZH2 in human U937 cells assessed as H3K27me3 level at 50 uM incubated for 96 hrs by Western blot analysis. It counts as cell-based. Conditions: U-937. Background: Immunoblotting shows a protein as a band on a membrane.
For assay [5], the system named is U-937. As to the kind of experiment: Cytotoxicity against human U937 cells assessed as combinational index measured at fraction affected value of 0.05 in presence of vorinostat at 1 uM incubated for 72 hrs by CellTiter-Glo Luminescent cell viability assay. The class given is functional.
Assay [6] deals with U-937. Briefly: Cytotoxicity against human U937 cells assessed as reduction in cell viability at 25 uM in presence of vorinostat incubated for 72 hrs by CellTiter-Glo Luminescent cell viability assay relative to control. It counts as functional. Conditions: U-937, 72 h. In outline:
as §1

The target of assay [7] is T1, Protein deacetylase HDAC6 (Homo sapiens) (UniProt Q9UBN7).
T1 sequence (whole entry): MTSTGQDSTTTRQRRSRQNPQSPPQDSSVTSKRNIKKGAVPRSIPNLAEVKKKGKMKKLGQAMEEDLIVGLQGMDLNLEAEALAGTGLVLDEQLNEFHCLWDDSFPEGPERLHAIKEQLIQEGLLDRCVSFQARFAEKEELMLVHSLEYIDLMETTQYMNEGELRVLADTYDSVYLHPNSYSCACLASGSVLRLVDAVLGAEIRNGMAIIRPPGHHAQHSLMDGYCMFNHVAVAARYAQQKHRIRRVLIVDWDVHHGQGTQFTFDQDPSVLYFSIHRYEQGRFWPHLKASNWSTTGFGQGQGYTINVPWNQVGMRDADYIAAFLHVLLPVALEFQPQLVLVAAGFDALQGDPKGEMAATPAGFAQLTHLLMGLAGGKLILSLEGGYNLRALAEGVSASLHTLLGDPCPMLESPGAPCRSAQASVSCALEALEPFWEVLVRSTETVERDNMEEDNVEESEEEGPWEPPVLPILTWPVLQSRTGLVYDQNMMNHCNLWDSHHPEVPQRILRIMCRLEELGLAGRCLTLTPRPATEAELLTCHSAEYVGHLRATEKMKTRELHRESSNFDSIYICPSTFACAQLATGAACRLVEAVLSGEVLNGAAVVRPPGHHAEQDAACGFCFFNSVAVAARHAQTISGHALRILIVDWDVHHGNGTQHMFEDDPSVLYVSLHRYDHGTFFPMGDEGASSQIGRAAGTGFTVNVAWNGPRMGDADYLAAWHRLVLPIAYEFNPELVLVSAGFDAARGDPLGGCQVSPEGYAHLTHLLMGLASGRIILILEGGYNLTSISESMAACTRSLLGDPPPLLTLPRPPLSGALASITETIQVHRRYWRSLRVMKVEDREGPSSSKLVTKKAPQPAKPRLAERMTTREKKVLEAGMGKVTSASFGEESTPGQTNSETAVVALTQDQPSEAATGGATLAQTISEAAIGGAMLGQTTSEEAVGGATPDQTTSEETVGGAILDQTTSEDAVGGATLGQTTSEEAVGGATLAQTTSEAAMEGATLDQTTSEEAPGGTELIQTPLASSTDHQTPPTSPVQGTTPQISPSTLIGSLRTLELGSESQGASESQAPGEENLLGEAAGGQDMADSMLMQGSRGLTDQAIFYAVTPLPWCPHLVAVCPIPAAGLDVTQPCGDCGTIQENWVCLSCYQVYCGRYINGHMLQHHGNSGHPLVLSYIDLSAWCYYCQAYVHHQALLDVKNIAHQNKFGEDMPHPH
As to the kind of experiment: Inhibition of HDAC6 in human RH4 cells assessed as acetylated alpha-tubulin level at 50 uM in presence of vorinostat incubated for 72 hrs by Western blot analysis (reference value: 1). The class given is cell-based. The method, boiled down: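 RH4 cells co-treated with EZH2 inhibitor at 50 μM plus HDAC inhibitor at 0.15 μM; Western blot after 72 or 96 h for H3K27me3 or acetyl-tubulin, vinculin loading control; densitometry normalized to loading control then DMSO vehicle.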

The test system of assay [8] is U-937. Briefly: Cytotoxicity against human U937 cells assessed as combinational index measured at fraction affected value of 0.68 in presence of vorinostat at 10 uM incubated for 72 hrs by CellTiter-Glo Luminescent cell viability assay. It counts as functional. The method, boiled down: as §1
For another assay, the species on record is Homo sapiens. As to the kind of experiment: Induction of differentiation of human RH4 cells assessed as increase in myogenin level at 7 uM incubated for 96 hrs by Western blot analysis. It counts as functional. In outline:
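Myogenin was measured by Western blot in RH4 cells treated at 7 and 14 μM for 48, 72 and 96 h. Vinculin served as the loading control.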

The subject of assay [9] is U-937. Briefly: Induction of apoptosis in human U937 cells assessed as necrotic cells at 25 uM incubated for 72 hrs by annexin V-FITC staining based flow cytometry (reference value: 0.5 %). It counts as functional. (In flow cytometry, cells or beads pass a laser one at a time.)
Assay [10] relates to U-937. Briefly: Cell cycle arrest in human U937 cells assessed as subG1 accumulation at 10 uM incubated for 72 hrs by propidium iodide staining based flow cytometry (reference value: 4.9 %).
Assay [11] in a line: Cytotoxicity against human RH4 cells assessed as reduction in cell viability at 35 uM incubated for 96 hrs by CellTiter-Glo Luminescent cell viability assay relative to control. Particulars: Rh4, 96 h. It counts as functional. The method, boiled down:
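Viability of U937 (5–25 μM) and RH4 (5–35 μM) cells after 48, 72 and 96 h of treatment at increasing concentrations.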

In the next assay the target is Histone deacetylase 5 (Homo sapiens, UniProt Q9UQL6). As to the kind of experiment: Inhibition of human recombinant HDAC5 using AMC-K(TFA)GL as substrate by fluorescence based assay.
Histone deacetylase 5, sequence (Q9UQL6 whole entry): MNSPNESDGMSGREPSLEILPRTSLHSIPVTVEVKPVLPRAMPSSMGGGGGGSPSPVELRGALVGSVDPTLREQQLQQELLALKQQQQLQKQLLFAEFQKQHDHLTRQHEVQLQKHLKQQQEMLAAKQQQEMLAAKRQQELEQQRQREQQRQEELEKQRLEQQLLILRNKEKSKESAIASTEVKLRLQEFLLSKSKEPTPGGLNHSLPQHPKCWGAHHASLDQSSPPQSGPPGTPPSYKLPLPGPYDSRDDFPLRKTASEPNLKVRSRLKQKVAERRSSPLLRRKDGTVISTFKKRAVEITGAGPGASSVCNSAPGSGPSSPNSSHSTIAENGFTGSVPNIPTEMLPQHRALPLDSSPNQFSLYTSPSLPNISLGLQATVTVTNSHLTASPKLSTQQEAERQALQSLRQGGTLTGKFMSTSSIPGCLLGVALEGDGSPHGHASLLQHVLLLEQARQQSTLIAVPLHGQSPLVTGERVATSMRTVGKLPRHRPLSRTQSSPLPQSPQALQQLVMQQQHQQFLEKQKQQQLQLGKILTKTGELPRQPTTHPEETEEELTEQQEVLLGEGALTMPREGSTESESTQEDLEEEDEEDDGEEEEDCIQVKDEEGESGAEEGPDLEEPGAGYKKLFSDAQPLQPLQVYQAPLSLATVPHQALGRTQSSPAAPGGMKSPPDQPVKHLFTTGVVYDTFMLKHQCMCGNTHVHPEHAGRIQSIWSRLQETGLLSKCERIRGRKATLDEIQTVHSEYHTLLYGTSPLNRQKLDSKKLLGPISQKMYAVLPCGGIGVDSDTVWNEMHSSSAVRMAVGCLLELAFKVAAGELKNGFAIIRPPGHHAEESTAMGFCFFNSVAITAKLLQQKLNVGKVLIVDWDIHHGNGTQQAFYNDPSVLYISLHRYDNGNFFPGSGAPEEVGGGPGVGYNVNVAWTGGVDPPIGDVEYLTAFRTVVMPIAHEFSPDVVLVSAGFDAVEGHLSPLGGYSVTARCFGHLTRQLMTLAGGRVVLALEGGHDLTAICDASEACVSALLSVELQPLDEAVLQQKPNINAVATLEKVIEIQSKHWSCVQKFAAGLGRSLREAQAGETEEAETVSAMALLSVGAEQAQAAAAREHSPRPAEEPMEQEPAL
Assay [12] relates to U-937. As to the kind of experiment: Induction of apoptosis in human U937 cells assessed as early apoptotic cells at 10 uM incubated for 72 hrs by annexin V-FITC staining based flow cytometry (reference value: 3.4 %). It counts as functional.
Assay [13] relates to U-937. Briefly: Induction of apoptosis in human U937 cells assessed as early apoptotic cells at 25 uM incubated for 72 hrs by annexin V-FITC staining based flow cytometry (reference value: 3.4 %). It counts as functional.
The subject of assay [14] is U-937. Briefly: Induction of differentiation of human U937 cells assessed as increase in CD11b level at 25 uM incubated for 72 hrs by flow cytometry analysis. It counts as functional. The method, boiled down:
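U937 cells were treated for 72 h at 10 and 25 μM, and surface CD11b expression was measured as a differentiation marker.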

Histone-lysine N-methyltransferase EZH2, sequence (Q15910 whole entry, looked up): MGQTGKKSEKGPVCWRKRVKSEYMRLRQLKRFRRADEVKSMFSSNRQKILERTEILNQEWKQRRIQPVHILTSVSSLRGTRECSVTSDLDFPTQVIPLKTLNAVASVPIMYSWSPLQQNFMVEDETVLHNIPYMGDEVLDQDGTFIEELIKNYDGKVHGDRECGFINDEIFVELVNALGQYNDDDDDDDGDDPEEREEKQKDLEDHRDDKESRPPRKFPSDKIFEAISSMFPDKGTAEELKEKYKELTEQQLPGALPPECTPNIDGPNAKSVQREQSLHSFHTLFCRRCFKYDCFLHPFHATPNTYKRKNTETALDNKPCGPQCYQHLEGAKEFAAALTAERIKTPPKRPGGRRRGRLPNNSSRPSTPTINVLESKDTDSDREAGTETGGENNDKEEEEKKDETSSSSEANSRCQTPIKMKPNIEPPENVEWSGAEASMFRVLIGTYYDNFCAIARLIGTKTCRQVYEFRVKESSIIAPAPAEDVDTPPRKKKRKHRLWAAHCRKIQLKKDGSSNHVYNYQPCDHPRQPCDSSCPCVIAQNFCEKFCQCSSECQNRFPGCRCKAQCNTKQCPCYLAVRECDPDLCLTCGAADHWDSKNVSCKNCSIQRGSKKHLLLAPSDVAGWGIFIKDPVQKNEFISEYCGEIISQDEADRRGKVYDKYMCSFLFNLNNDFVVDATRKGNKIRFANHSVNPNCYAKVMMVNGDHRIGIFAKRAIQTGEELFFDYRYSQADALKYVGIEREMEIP

As for `Cc1cc(C)c(CNC(=O)c2cc(C)n(-c3ccccc3)c2C)c(=O)[nH]1`, the inhibition at 25 µM with U-937 [1] came out at 25%; in the assay on U-937 [6], 90%. The CI in assay [2] is 0.54; in the assay on U-937 [3] it was 0.04; with U-937 [5], 3.34; in the assay on U-937 [8] it was 0.14. Besides, the fold change (FC) in [4] amounted to 0.9; in assay [7] it was 2.4.
In the case of `Cc1cc(C)c(CNC(=O)c2cc(C)n(-c3cccc(NC(=O)CCCCCCC(=O)NO)c3)c2C)c(=O)[nH]1`, the outcome in the assay filed under Homo sapiens was Active. The Activity in the assay on U-937 [9] came out at 0.3%; in the assay with U-937 [10], 8.2%; in the assay on U-937 [12] it was 4.2%; in the assay on U-937 [13], 23.3%. Besides, the inhibition at 35 µM in assay [11] was 90%. For the same molecule, the IC50 at Histone deacetylase 5 is 16.6 µM. In addition, the “fold change (FC)” value with U-937 [14] worked out at 2.7.
